The structures appear in SMILES notation.

This data set in a line: Toxicity liver stage against HepG2, at 10uM. In kind it is cell-based. Also noted: test concentration 10 uM, cell line HepG2-A16-CD81EGFP. The conditions noted are these: human, HepG2-A16-CD81EGFP cells; read-out: INHIBITION
An outline of the steps:
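Uninfected HepG2-A16-CD81EGFP cells, 3 × 10^3 per well, 1536-well, plated on prespotted compound at 10 μM final, parasite-free screening media added to match infected plates; puromycin 10 μM positive, DMSO 0.5% negative; run in parallel with 48 h PbLuc assay at 37 °C, 5% CO2; viability by CellTiter-Glo luminescence, normalized to controls.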
In the case of `CC(=O)N1CCn2c(C(=O)N(C)C)cnc2C1`, the cytotoxicity at 10 µM was 1.54%.
Consider `CCS(=O)(=O)N1CCC2(CC1)CCn1c(-c3cnn(C)c3)cnc12`, for which the cytotoxicity at 10 µM was -138%.
As for `Fc1cnc(N2CC3(CCN(CC4CC4)C3)C2)nc1`, the cytotoxicity at 10 µM was -2.73%.
With `COc1ccc2cc(-c3n[nH]cc3CN3CCSCC3)ccc2c1`, the cytotoxicity at 10 µM turned out to be 2.22%.
Under `CC(=O)N1CCC(C(=O)Nc2nc(C3CC3)cs2)CC1` stands -3.28%; under `CC(=O)c1cccc(S(=O)(=O)NCc2cccnc2N(C)C)c1`, 4.24%; under `O=C(NCc1ccc(CN2CCCC2)cc1)NCc1ccon1`, -0.145%.
The same measure for `CC(C)(C)c1ncc(C(=O)NCCn2ccnc2)s1`: 3.39%; for `Cc1ccc(C(=O)N2C[C@H]3CNC[C@H]3C2)cn1`: -1.16%; for `Cc1cccc(CN2CCS(=O)(=O)[C@@H]3CCN(S(C)(=O)=O)CC[C@@H]32)n1`: -3.34%.
Consider `O=C(O)c1cccc2c(Br)cccc12`, for which the cytotoxicity at 10 µM is 3.38%.
The same measure for `CCC(C(=O)NCc1ccncc1)N(c1ccc(OC)cc1)S(C)(=O)=O` (stereo not drawn): -10.2%; for `COc1cc(Cl)cc(CN2CCCC(N3CCOCC3)C2)c1OC` (stereo not drawn): 0.944%.
For the compound `Cn1ccnc1CN1CCC2(CC1)CCN(Cc1ccoc1)C2`, the cytotoxicity at 10 µM is -6.08%.
Under `CC(C)(O)CN1CCC(=O)N(Cc2ccco2)Cc2cc(F)ccc21` stands -3.66%.
On to `O=C(NC1CC1)[C@H]1C[C@H]2OCC[C@H]2N(CC2CC2)C1`, for which the cytotoxicity at 10 µM was 2.76%.
The same measure for `Cc1cccc(NC(=O)c2ccc(OCc3nnnn3C)cc2)n1`: -34.1%; for `Cc1nn(C)c(C)c1C1CCCN1Cc1nc(C)c2ccccc2n1` (stereo not drawn): -3.9%.
Under `CCNC(=O)NC1CN(CC(=O)NCc2ccccc2C)C[C@@H]1OC` (stereo partly drawn) stands -1.6%; under `CCN(C)c1ncnc2c1CCN(Cc1ccsc1)CC2`, 1.69%.
Under `CCN1CCN(C(=O)c2ccc3c(c2)CCCN3)[C@H]2CS(=O)(=O)C[C@H]21` stands -57.8%.
`Cc1cc(C2CCCN2C(=O)NCc2cccnc2OC(C)C)on1` (stereo not drawn): the cytotoxicity at 10 µM is -9.63%.
As for `COc1c(CNCc2ccc(S(C)(=O)=O)cc2)c(C)nn1C`, the cytotoxicity at 10 µM was -8.27%.
`Cn1nc(CNC(=O)CC#N)c2c1CN(CC1CC1)CC2`: the cytotoxicity at 10 µM was determined as 7.4%.
Under `COCCN1C(=O)CC[C@@H]2[C@H]1CCN2C(=O)C1CCOCC1` stands 9.67%; under `Cc1nonc1CNC(=O)C(C)Oc1ccccc1F` (stereo not drawn), 2.57%.
The same measure for `Cc1cc(-n2nc(C)nc2-c2cn(CCN)nn2)ccn1`: 7.55%; for `CC(O)CNC(=O)c1nc(Cc2c(Cl)cccc2Cl)no1` (stereo not drawn): 3%; for `Cc1ccc(F)c(N2CCCC(NS(=O)(=O)CCCF)C2=O)c1` (stereo not drawn): -3.14%.
As to `Cc1cc(C)c(CNC(=O)CC2CCCO2)c(=O)[nH]1` (stereo not drawn), the cytotoxicity at 10 µM is -10.7%.
For `COCCOCC(=O)NC(C#N)c1cc(Cl)cc(Cl)c1` (stereo not drawn), the cytotoxicity at 10 µM was 8.31%.
Under `CC(C)c1cc(NC(=O)CN2CCn3c(nnc3C3CC3)C2)on1` stands -14.1%; under `CCc1nc(C2CCCN(c3ncc(Br)cn3)C2)no1` (stereo not drawn), 1.47%; under `CN1C(=O)C2(CCN(Cc3cccnc3)CC2)c2cccc(F)c21`, 6.77%.
Under `Cc1cc(C)n(-c2cncc(NCCNC(=O)C(C)(C)C)n2)n1` stands 1.36%; under `O=C(c1cc(-n2cccn2)ccc1Cl)N1CCCC(N2CCCC2)C1` (stereo not drawn), 1.86%.
The same measure for `CNS(=O)(=O)c1ccc(C(=O)NCCc2ccccn2)cc1`: -3.81%.
Regarding `Cc1nnc(NCC(c2cccs2)N2CCCC2)c(C#N)c1C` (stereo not drawn), the cytotoxicity at 10 µM was -4.94%.
`CCN1CCOC(CNCc2ccc(OC)c(F)c2)C1` (stereo not drawn): the cytotoxicity at 10 µM was found to be 1.79%.
`CCc1n[nH]c(C2CN(C(=O)c3cnc(C)cn3)CCO2)n1` (stereo not drawn): the cytotoxicity at 10 µM is -2.9%.
Under `O=C1[C@H]2CN(Cc3ccccc3)C[C@H]2CN1c1cncnc1` stands -4.53%.
Consider `CCn1nc(C)cc1C(=O)N1CCCN(CCCc2ccccc2)CC1`, for which the cytotoxicity at 10 µM is -1.45%.
As for `COCC(=O)NCCC(=O)N1CCN(S(=O)(=O)c2ccc(Br)cc2)CC1`, the cytotoxicity at 10 µM was -38.2%.
Under `Cc1nc2c(N3CCN(CCO)CC3)nc(N)nc2n1C` stands -10.8%; under `CCN(CC)C(=O)CNS(=O)(=O)c1cc(Br)ccc1F`, -45.9%.
The same measure for `O=C(CN1CCOC(Cn2cncn2)C1)NC(C1CC1)C1CC1` (stereo not drawn): -49.5%; for `CSCc1noc(CN2CCC3(CC2)CC(=O)N(CC=C(C)C)C3)n1`: -0.589%.
With `CC(C)c1noc(CN2CCN(C(=O)OC(C)(C)C)C(C)C2)n1` (stereo not drawn), the cytotoxicity at 10 µM came out at 2.24%.
Under `CC(=O)c1cnc(N(C)Cc2cc(C)cc(C)n2)nc1C` stands 8.81%; under `Cc1ccc(CN2CCN(C3CCCC3)CC2CCO)o1` (stereo not drawn), -6.05%.
In the case of `O=C(NCCn1ccc(-c2ccncc2)n1)c1ccncc1`, the cytotoxicity at 10 µM is -19.1%.
As for `Cc1ncsc1CN1CC[C@H]2OCC[C@@]2(C(=O)N2CCCO2)C1`, the cytotoxicity at 10 µM was -0.0653%.
Regarding `c1ccc(OCCN2CCC(c3cnccn3)CC2)cc1`, the cytotoxicity at 10 µM amounted to 7.56%.
Consider `CC1CCCN(c2nccn3c(=O)[nH]nc23)C1` (stereo not drawn), for which the cytotoxicity at 10 µM was 12.1%.
Under `NC(=O)c1ccc(C2CCCNC2)nc1` (stereo not drawn) stands -15.1%; under `CCn1cnnc1C1CCN(C(=O)c2cccc(N(C)C)c2)CC1`, 1.54%.
Under `CCc1nccn1C1CCCN(C(=O)c2cncnc2C)C1` (stereo not drawn) stands -11.8%; under `CCCC1COCCN1Cc1ccc(NC(C)=O)cc1` (stereo not drawn), -145%; under `O=C(Cn1cccnc1=O)NCC1Cc2ccccc2O1` (stereo not drawn), -4.62%.
The same measure for `CCn1cnnc1CNc1nc(C)nc2scc(CC(C)C)c12`: -3.17%.
Regarding `CN(C)CC1CN(Cc2cccc(C(=O)N(C)C)c2)CCO1` (stereo not drawn), the cytotoxicity at 10 µM was -0.729%.
The same measure for `CC(C)OCc1nn(C)c2c1CCN(Cc1ccco1)C2`: -115%; for `COc1ccc(-n2nnc(C(=O)O)c2-c2ccccn2)cc1`: 13.7%.
Under `COc1ncccc1C(=O)N1CCc2c(ncnc2N2CCOCC2)C1` stands -3.5%.
The same measure for `Nc1nc2c(c(N3CCCC(OCc4ccccn4)C3)n1)CCNCC2` (stereo not drawn): -11.4%; for `Cc1ccncc1NS(=O)(=O)c1ccc(Cl)s1`: 0.405%.
Turning to `CCc1noc(CNc2ccc(F)cc2OCC2CC2)n1`, the cytotoxicity at 10 µM was -7.21%.
Under `O=C(Nc1cccnc1N1CCSCC1)c1ccc2c(c1)CCC2` stands -2.03%.
Under `CCc1nc(C)ncc1C(=O)N1CCOC(c2nc(C)n[nH]2)C1` (stereo not drawn) stands -7.88%; under `CC(C)(C)OC(=O)N[C@H]1CCN(c2cncc(Br)c2)C1`, -52.8%; under `O=C(Cc1cccs1)NC1(C(=O)NCC2CC2)CCCC1`, 4.19%.
The same measure for `CCCc1nc(C(=O)N(C)Cc2cc(CC)no2)cs1`: 6.75%; for `COc1cc(Cl)cc(CN2CCCC(N3CCCC3)C2)c1OC` (stereo not drawn): -3.88%.
For `CC(C)NC(=O)N1CCC[C@H]1C(=O)NCCCc1cccc(F)c1`, the cytotoxicity at 10 µM was 4.27%.
The same measure for `Cc1cc(NC(=O)Cn2ncc(Br)c2C)no1`: 4.12%; for `CCS(=O)(=O)NCC(=O)N1CCC(c2cc3ccccc3[nH]2)CC1`: -7.79%; for `CN(C)S(=O)(=O)c1ccc(CNC(=O)C2CC(=O)N(C(C)(C)C)C2)cc1` (stereo not drawn): 2.13%.
For the compound `NS(=O)(=O)N1CCC(C(=O)Nc2cccc(OC(F)F)c2)CC1`, the cytotoxicity at 10 µM was -9.5%.
The same measure for `Cc1cnn(CC(C)NCc2ccc(OCc3cccnc3)cc2)c1` (stereo not drawn): -1.07%; for `CCCNc1ccc(C(=O)NCCc2cccc(OC)c2)cn1`: 0.267%; for `COc1cccc2c1OCC(C(=O)N1CCN(S(C)(=O)=O)CC1)C2` (stereo not drawn): -7.23%.
Under `CC(NC(=O)C1=NN(C)C(=O)CC1)c1ccccc1Cl` (stereo not drawn) stands 0.665%; under `O=C(Nc1ccc2c(c1)OCO2)N1CCN(CCn2cccn2)CC1`, 0.741%; under `Cc1nc(CCNC(=O)c2cc(C(C)C)nn2C)sc1C`, 22.4%.
The same measure for `CC(C)(C)CN1CC[C@H](c2nnc(Cc3c[nH]c4ccccc34)o2)C1`: -3.9%; for `O=C(NCCc1cccnc1)Nc1cc(C(F)(F)F)c[nH]c1=O`: -12.2%; for `Cc1cnc(N2Cc3nccn3CC(Cn3nc(C)nc3C)C2)nc1` (stereo not drawn): -144%.
As for `CC(C)(C)Oc1ccncc1NCc1cscn1`, the cytotoxicity at 10 µM stood at 15.7%.
The same measure for `CN1N=C(C(=O)N2CCCCC2)S(=O)(=O)c2ccccc21`: -183%; for `O=C(CCc1nc(C2CC2)no1)c1ccc(F)c(F)c1`: 0.923%; for `CCc1cc(C(=O)N2CC[C@@H](c3ccc4c(c3)OCO4)[C@H](O)C2)[nH]n1`: -3.87%.
The same measure for `CCN(Cc1cnn(C)c1)S(=O)(=O)c1ccc(NC(C)=O)cc1`: 3.59%; for `Cc1cc(C(F)(F)F)nn1CCCNC(=O)C1CCCC1`: -4.93%; for `NCCc1c(-c2ccc(F)cc2)[nH][nH]c1=O`: -1.3%.
Under `Cc1nc2ccnn2c(C)c1CCC(=O)N1CCSCC1` stands -4.24%; under `COc1ccc(CNC2CCN(c3ccccc3)C2)cc1O` (stereo not drawn), 8.63%.
In the case of `O=C(NCCNc1ccc(C(F)(F)F)cn1)c1ccc(Cl)cc1F`, the cytotoxicity at 10 µM is -1.99%.
Consider `O=C(CN1CCNCC1)NCc1ccc2sccc2c1`, for which the cytotoxicity at 10 µM amounted to 1.16%.

The values are drawn from ChEMBL document CHEMBL4513216, “Probing the Open Global Health Chemical Diversity Library for Multistage-Active Starting Points for Next-Generation Antimalarials” (ACS Infect Dis, 2020).
